CatG inh: inhibitors of human cathepsin G; P08311; purified enzyme, AMC-tetrapeptide fluorescence, pooled mixtures; inhibition, % at 5 µM (by protocol); actives 0.2% (n = 62,000);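 active = inhibition above 20% in each of the two mixture wells holding the compound; inactive = inhibition of 20% or less in either well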;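 note: 0% = enzyme control without mixture and 100% = blank lacking enzyme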
FXIa inh mix: inhibitors of human coagulation factor XIa, pooled mixtures | P03951 | purified FXIa, fluorogenic substrate | inhibition, % at 5 µM | actives 0.19% (n = 62,000) | AID 680;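 note: each value is inhibition by a whole ten-compound pool holding the compound; 0% = enzyme with no mixture and 100% = wells lacking enzyme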
E coli RNAP: inhibitors of Escherichia coli RNA polymerase; P0A8V2; E. coli RNA polymerase, fluorescence transcription assay; inhibition, %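 (tested at 10 µM)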; actives 0.2% (n = 62,000); in the data active = inhibition above about 20%;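 note: 0% = enzyme without compound and 100% = no enzyme blank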
AP ELISA ortho: alternative pathway complement inhibition, orthogonal assay; actives 0.08% (n = 62,000); Human serum alternative complement pathway, LPS-coated ELISA, C3 deposition; tested in compound mixtures; inhibition, % at 5 µM;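 active = inhibition above 30% in each of the two pooled mixtures holding the compound, so the lower value exceeds 30%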;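 note: 0% = serum in Mg-EGTA without compound and 100% = EDTA serum blank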
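Test system – human serum alternative complement pathway, C3 deposition on LPS-coated wells · Buffer or medium – diluted human serum in Mg2+-EGTA GVB++ · Compound dosing – 5 µM each compound, pools of ten, 50 µM per pool · Schedule – 1 h serum-compound exposure at 37 °C · Measured by – Anti-C3 ELISA, OD 450 nm · Read-out basis – percent inhibition of C3 deposition onto LPS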
FXIIa inh mix: factor XIIa (human) inhibition, mixture screen; P00748; purified FXIIa, fluorogenic substrate, pooled mixtures; inhibition, % at 5 µM; actives 0.2% (n = 62,000);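 note: 0% = enzyme without compound and 100% = no enzyme blank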
Target sequence (P00748 20-372 limits assumed): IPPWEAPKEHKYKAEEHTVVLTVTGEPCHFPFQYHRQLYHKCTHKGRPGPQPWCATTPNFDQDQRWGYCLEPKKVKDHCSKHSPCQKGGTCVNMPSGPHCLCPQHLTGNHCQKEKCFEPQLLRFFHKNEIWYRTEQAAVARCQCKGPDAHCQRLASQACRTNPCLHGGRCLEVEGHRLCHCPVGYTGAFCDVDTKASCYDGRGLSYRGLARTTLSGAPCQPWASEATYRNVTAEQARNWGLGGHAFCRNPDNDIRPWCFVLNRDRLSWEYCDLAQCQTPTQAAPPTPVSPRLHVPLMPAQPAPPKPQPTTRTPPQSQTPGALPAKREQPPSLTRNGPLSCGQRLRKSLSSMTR
Target sequence (P00748 373-615 limits assumed): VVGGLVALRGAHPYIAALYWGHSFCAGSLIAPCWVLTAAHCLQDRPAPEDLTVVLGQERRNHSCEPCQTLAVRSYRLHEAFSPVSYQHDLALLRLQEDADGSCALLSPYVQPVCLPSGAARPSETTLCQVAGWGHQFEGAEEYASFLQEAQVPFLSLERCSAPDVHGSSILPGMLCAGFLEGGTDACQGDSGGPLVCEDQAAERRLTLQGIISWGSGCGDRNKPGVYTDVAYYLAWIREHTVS
C1s inh: human complement C1s inhibition; mean inhibition % of two 10-compound mixtures (hits give high values), % at 5 µM (by protocol); AID 538; actives 0.16% (n = 62,000); purified C1s, fluorogenic AMC substrate, pooled mixtures; P09871;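 active = inhibition above 20% in each of the two 10-compound mixture wells holding the compound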;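 note: 0% = enzyme wells lacking compound mixture and 100% = no-enzyme blank wells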
An asterisk follows results filed as active; . = not tested or not shown. This is a sample that favours compounds with a hit; in the whole collection about 0.83% have one here. Cut-off read from the data, not from the text of the source, unless noted: active = inhibition above about 20% (passing the limit was not always enough); inactive = the rest.

SMILES | CatG inh | FXIa inh mix | E coli RNAP | AP ELISA ortho | FXIIa inh mix | C1s inh
O=C(NCCc1ccccc1)c1noc2c1CCc1ccccc1-2 | 101* | 36* | 11 | 2 | 8 | 26*
CN1CCN(C(=O)CCC(=O)c2ccc(F)cc2)CC1 | 14 | 4 | 13 | 5 | 4 | 7
CC(=O)c1c(C)nc2ccccn12 | -12 | 0 | 7 | -5 | 3 | -23
CCS(=O)(=O)c1ccc(NC(=O)c2ccccc2Cl)c(O)c1 | -4 | -16 | 2 | 10 | -13 | -97
Cn1c(=O)c2c(nc(CN3CCN(c4ccccc4)CC3)n2Cc2c(F)cccc2Cl)n(C)c1=O | 4 | 2 | 10 | -14 | 7 | 7
CC(=O)NC(=O)NC1CSCC1OC(C)=O (centres undefined) | 14 | 8 | 11 | 1 | 0 | 58*
COc1ccccc1-c1nc(-c2ccc(Br)cc2)no1 | 8 | 3 | 8 | 11 | 29* | 7
COc1ccccc1C1NC(=O)NC(C)=C1C(C)=O (centres undefined) | 2 | 12 | 1 | -4 | 72* | 0
CCOC(=O)c1sc2nc(SCC#N)n(CC3CCCO3)c(=O)c2c1C (centres undefined) | -1 | 22* | 1 | 2 | 7 | 1
Cc1cc(NC(=O)c2noc3c2CCCC3)nn1Cc1ccc(Cl)cc1 | -2 | 7 | 4 | 6 | 4 | -27
Cc1cc(-c2ccccc2C(=O)O)on1 | -6 | -8 | . | 3 | 12 | -71
CCOc1ccc(-n2c3nc4ccccc4nc3c3c(=O)n(Cc4ccco4)cnc32)cc1 | 13 | 9 | 22* | 12 | 1 | 13
O=C(Nc1ccccc1C(F)(F)F)N1CCCCCC1 | -5 | 15 | 5 | -3 | 3 | 3
CC(C)N(Cc1nc(-c2ccccc2)no1)C(=O)c1ccc(Cl)cc1 | -1 | 7 | 0 | 8 | 4 | -15
COc1ccccc1-c1nc(-c2ccncc2)no1 | 2 | 1 | . | 21 | 13 | -8
CCCn1c(SCC(=O)Nc2nnc(CC)s2)nc2c1c(=O)n(C)c(=O)n2C | 7 | 7 | 0 | 13 | -17 | 10
CCCNC(=O)c1noc2c1CCc1ccccc1-2 | 61* | 10 | 7 | 20 | 1 | 8
COc1ccccc1CNC(=O)c1cnc2ccccn2c1=O | 11 | 21* | 7 | 0 | 0 | 2
CCn1c(=O)c(C(C)=O)nc2ccccc21 | 15 | 9 | . | 14 | 4 | 22*
CC(=O)NC1CCN(C(=O)N2CCCC2)CC1 | 5 | 0 | 2 | 37* | 4 | 1
COc1ccc2c(c1)CCc1c(C(=O)Nc3ccn(Cc4ccc(C)cc4)n3)noc1-2 | 94* | 38 | 3 | 9 | -22 | 11
O=C(CSc1nc2ccccc2o1)Nc1ccccc1N1CCCCCC1 | 46 | 38* | 4 | 3 | 2 | -5
CCC(C)[C@@H](NC(=O)OC(C)(C)C)c1nnc(S(=O)(=O)Cc2cccc(C)c2)o1 (some centres undefined) | 10 | 21* | 7 | 6 | 12 | 15
CCn1c(C)nc2cc(C(=O)n3cc(C(=O)c4cc(F)ccc4O)cn3)ccc21 | 20 | 8 | 7 | 3 | -15 | 25*
CN1CC2(Cc3c1ccc1ccccc31)C(=O)OC(C)(C)OC2=O | 42* | -4 | -19 | -10 | 3 | -36
SMILES | CatG inh | FXIa inh mix | E coli RNAP | AP ELISA ortho | FXIIa inh mix | C1s inh
Cc1ccc(S(=O)(=O)N2CCC(C(=O)N3CCC(C(=O)NCc4cccnc4)CC3)CC2)cc1 | -4 | 4 | -2 | 21 | 15 | -16
Cn1nccc1C(=O)Nn1cnnc1 | -23 | -78 | 4 | 9 | 8 | -170
COc1ccc(-c2nc(SC)n(C(=O)c3ccco3)n2)cc1 | 20* | 24* | 8 | 0 | 4 | 63*
c1ccc(-c2nnc(CSc3nncs3)o2)cc1 | 6 | 6 | 5 | 20 | -3 | 11
COc1ccc(NC(=O)Nc2ccccc2C(N)=O)cc1OC | 10 | 0 | 10 | -1 | 8 | -3
COc1ccc2c(c1)CCc1c(C(=O)Nc3ccc(OC)c(OC)c3)noc1-2 | 37* | 7 | 4 | 18 | -4 | 19
O=C(CCCNS(=O)(=O)c1cccc2nsnc12)NC1CCCCC1 | -2 | 6 | 26* | 15 | -22 | -3
CCOCCCNC(=O)N[C@@H](Cc1ccccc1)C(=O)OC | 11 | 6 | 2 | 17 | 2 | 17
N#CC1=C(N)Oc2c(oc(CO)cc2=O)C12C(=O)Nc1ccc(Cl)cc12 (centres undefined) | -19 | -23 | 6 | -3 | -1 | -78
Cc1cccc(-n2c(CNC(=O)c3ccc(S(=O)(=O)N4CCCC4)cc3)n[nH]c2=S)c1 | 8 | 1 | 3 | 13 | 16 | 3
NC(=O)C1(N2CCCCC2)CCN(C(=O)NC2CCCCC2)CC1 | 9 | 6 | 4 | 15 | 13 | 12
COc1cc(OC)cc(C(=O)Nc2ncc3c(n2)CC(C)CC3=O)c1 (centres undefined) | 17 | 12 | 5 | 3 | 2 | 22*
CC(=O)N(c1ccc(N(C(C)=O)S(=O)(=O)c2cccs2)cc1)S(=O)(=O)c1cccs1 | -17 | -1 | 24* | -4 | 3 | -9
CCCc1[nH]nc2c1C(c1ccccc1OC)C(C#N)=C(N)O2 (centres undefined) | 9 | 8 | 9 | -11 | 2 | 9
CCc1nnc(NC(=O)c2cnccn2)s1 | 7 | 21* | 7 | 4 | 2 | 11
CCOc1cc(NC(=O)c2ccco2)c(OCC)cc1NC(=O)CCC(=O)NCc1cccnc1 | 13 | 9 | 8 | 8 | 2 | 17
COCCNC(=O)c1csc2c1CCCC2 | -13 | 4 | -5 | -10 | -23 | -17
O=S(=O)(Nc1cccnc1)c1cccs1 | 36 | 45* | 1 | 5 | 5 | 5
CCc1nc2ccccc2n1Cc1cc(=O)n2cc(C)ccc2n1 | 6 | 12 | 1 | 4 | 9 | 0
CN(C)CCNC(=O)c1cc2ccccc2oc1=O | 13 | 3 | 12 | -5 | 21* | 11
O=C(NCCN1CCN(C(=O)c2cccs2)CC1)c1cccs1 | 0 | -11 | -1 | 10 | 6 | -52
COc1ccc(N(C(=O)c2ccco2)S(=O)(=O)c2cccs2)cc1 | -7 | 8 | 1 | -22 | 5 | -5
COC(=O)C1=C(C)Nc2ccc(C)cc2S1 | 11 | 9 | 8 | 11 | 10 | 12
CCn1cc(C(C)NC(=O)COc2ccc(Cl)cc2C)c(C)n1 (centres undefined) | 7 | 3 | 6 | 2 | -4 | 12
CCCn1c(NCc2cc(C)ccc2O)nc2ccccc21 | 3 | 0 | -1 | 8 | 3 | -19

Compound activity: PubChem, PCMD
